One assay deals with Escherichia coli. In words: Antibacterial activity against Escherichia coli at 1 mmol after 48 hrs by disk diffusion assay. It counts as functional. In outline:
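Disc diffusion on agar. A colony was grown in nutrient broth for 2.5 h and spread over dried plates. Sterile 6 mm paper discs carried 1 mmol of compound. Plates were held at 37 °C and read at 48 h for inhibition-zone diameter. Controls were ampicillin (standard) and a DMSO-only disc.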
For orientation: A growth-free zone around the sample is the usual read-out of agar diffusion tests.

Assay [1] has as its target T1, Ribonuclease pancreatic (Bos taurus) (UniProt P61823).
T1 sequence (whole entry): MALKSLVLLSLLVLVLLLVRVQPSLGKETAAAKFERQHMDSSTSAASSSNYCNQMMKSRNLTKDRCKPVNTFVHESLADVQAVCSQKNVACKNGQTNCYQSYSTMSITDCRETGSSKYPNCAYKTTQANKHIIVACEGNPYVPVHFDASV
In words: Inhibition of bovine pancreatic RNase A assessed as degradation of 18s rRNA after 1 hr by agarose gel based assay. In outline: (§1)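 Qualitative agarose-gel assay. RNase A was preincubated with compounds for 1 h at 37 °C. RNA substrate was then added and digested for 15 minutes. Samples were mixed with 40% sucrose and 0.25% bromophenol blue in 1× TAE and run on a 1.1% agarose gel. Degradation of 28S and 18S rRNA bands was scored.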

Assay [2] concerns the target T1, Ribonuclease pancreatic (Bos taurus). The assay is described as follows: Inhibition of bovine pancreatic RNase A assessed as degradation of 28s rRNA after 1 hr by agarose gel based assay. In outline:
as §1

Calls of active or inactive are those of the source. The calls are words filed in the database; no cut-off is given here.

For `COc1ccc([C@@H]2[C@H](CCN=[N+]=[N-])C(=O)N2c2ccccc2)cc1`, the outcome in the assay with Escherichia coli was inactive.
On the same count and under the same terms, then `COc1ccc([C@@H]2[C@H](CCO)C(=O)N2c2ccccc2)cc1`, with “inactive”.
In the case of `O=C1[C@@H](CCO)[C@@H](c2ccccc2)N1c1ccccc1`, the result with Escherichia coli was inactive.
With `Oc1cc(O)c2c(c1)O[C@H](c1ccc(O)c(O)c1)[C@@H](O)C2`, the “Inhibition (qualitative, active/not active)” value in assay [1] was “inactive”.
Still for that read-out and setting: then `Oc1cc(O)c2c(c1)O[C@H](c1ccc(O)c(O)c1)[C@H](O)C2`, with “inactive”.
Consider `[N-]=[N+]=NCC[C@@H]1C(=O)N(c2ccccc2)[C@@H]1c1ccccc1`, for which, in the assay on Escherichia coli, the result was inactive.
With `O=C1[C@@H](CCn2cc(CO[C@H]3Cc4c(O)cc(O)cc4O[C@@H]3c3ccc(O)c(O)c3)nn2)[C@@H](c2ccccc2)N1c1ccccc1` (mixture of isomers), the “diameter of the inhibition zone (DIZ)” value with Escherichia coli came out at 9 mm. In addition, the “Inhibition (qualitative, active/not active)” value in assay [1] was “Active”. Besides, the inhibition entry in assay [2] is “inactive”.
For `O=C1[C@@H](CCn2cc(CO[C@@H]3Cc4c(O)cc(O)cc4O[C@@H]3c3ccc(O)c(O)c3)nn2)[C@@H](c2ccccc2)N1c1ccccc1` (mixture of isomers), the “diameter of the inhibition zone (DIZ)” value in the assay on Escherichia coli came to 9 mm. In assay [1], the “Inhibition (qualitative, active/not active)” value is “Active”. Further, the inhibition result in assay [2] was “inactive”.
As to `COc1ccc([C@@H]2[C@H](CCn3cc(CO[C@H]4Cc5c(O)cc(O)cc5O[C@@H]4c4ccc(O)c(O)c4)nn3)C(=O)N2c2ccccc2)cc1` (mixture of isomers), the “diameter of the inhibition zone (DIZ)” value with Escherichia coli is on record as 6 mm. Moreover, the “Inhibition (qualitative, active/not active)” value in assay [1] was “Active”. Also, the inhibition result in assay [2] is “inactive”.
In the same order, the values of `COc1ccc([C@@H]2[C@H](CCn3cc(CO[C@@H]4Cc5c(O)cc(O)cc5O[C@@H]4c4ccc(O)c(O)c4)nn3)C(=O)N2c2ccccc2)cc1` (mixture of isomers) are 6 mm, “Active” and “inactive”.
